Reference: ChEMBL document CHEMBL1127823, “The effect of fluorine substitution on the metabolism and antimalarial activity of amodiaquine” (J Med Chem, 1994)

Experiments:
Plasmodium falciparum [1] = test: Antimalarial activity against Plasmodium falciparum T9-96; type: functional, organism-based
Method in brief: (§1)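 P. falciparum (Thai isolates; K1 uncloned, T9-96 cloned) kept in continuous culture in human erythrocytes, RPMI 1640 with 25 mM HEPES, 32 mM NaHCO3, 10% human serum, gassed 3% O2/4% CO2/93% N2. 48-h assay at 1% initial parasitaemia, 5% haematocrit; drugs from ethanol stocks (final <1% ethanol).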

[2] = pKa value of compound was evaluated; type: physicochemical
Plasmodium falciparum [3] = test: Antimalarial activity against Plasmodium falciparum K1; type: functional, organism-based; method in brief: as §1

Row | SMILES | IC50 (Plasmodium falciparum [1]) | pKa [2] | IC50 (Plasmodium falciparum [3])
1 | CCN(CC)Cc1cc(Nc2ccnc3cc(Cl)ccc23)c(F)c(F)c1O | 40 nM | 3.42 | 56 nM
2 | CCN(CC)Cc1cc(Nc2ccnc3cc(Cl)ccc23)ccc1O | 20 nM | 4.95 | 24 nM
3 | CCN(CC)Cc1cc(Nc2ccnc3cc(Cl)ccc23)cc(F)c1O | 37 nM | 3.96 | 42 nM
4 | CCN(CC)Cc1c(O)c(F)c(F)c(Nc2ccnc3cc(Cl)ccc23)c1F | 291 nM | 2.17 | 500 nM
5 | CCN(CC)Cc1c(O)cc(F)c(Nc2ccnc3cc(Cl)ccc23)c1F | 34 nM | 2.59 | 41 nM
6 | CCN(CC)Cc1cc(Nc2ccnc3cc(Cl)ccc23)ccc1F | 40 nM | 4.39 | 59 nM
